Results on four compounds are retold here after ChEMBL document CHEMBL1157387, “Antitussive stemoninine alkaloids from the roots of Stemona tuberosa” (2008).

Holding throughout (format): functional
For test [1], the system named is Cavia porcellus. Description: Antitussive activity in guinea pig assessed as inhibition of citric acid-induced coughing at 0.25 umol, intracerebroventricularly administered as single dose after 3 mins relative to control. The essentials:
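Unrestrained conscious Dunkin-Hartley guinea pigs with a 22-gauge guide cannula in the lateral ventricle, placed stereotaxically under anaesthesia, recovered 4 days. Single icv dose in 10 µL of Tween 80/saline (5:95). 3 min later, 8-min 0.5 M citric acid aerosol (0.5 mL/min) in an airtight chamber. Cough sounds recorded and episodes counted. % inhibition vs vehicle group; one-way ANOVA with Bonferroni tests.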

For test [2], the system named is Cavia porcellus. Put plainly: Antitussive activity in guinea pig assessed as inhibition of citric acid-induced coughing at 0.26 mmol/kg, ip administered as single dose after 30 mins. The conditions noted are these: 0.5 h. The essentials: (§1)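 Unrestrained conscious Dunkin-Hartley guinea pigs, randomised, given a single ip dose in DMSO. 30 min later, 8-min 0.5 M citric acid aerosol (0.5 mL/min) in an airtight chamber. Cough sounds recorded and episodes counted. % inhibition vs vehicle group (n = 4-8); one-way ANOVA with Bonferroni tests.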

Test [3] concerns Cavia porcellus. Put plainly: Antitussive activity in guinea pig assessed as inhibition of citric acid-induced coughing at 0.26 mmol/kg, po administered as single dose after 30 mins. On the set-up: scale not given: the % may be the effect or the level left. The essentials:
(§2)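 Unrestrained conscious Dunkin-Hartley guinea pigs, randomised, given a single oral dose of 100 mg/kg in Tween 80/saline (5:95). 30 min later, 8-min 0.5 M citric acid aerosol (0.5 mL/min) in an airtight chamber. Cough episodes counted from recorded sounds. % inhibition vs vehicle group (n = 4-8); ANOVA with Bonferroni tests.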

Test [4] relates to Cavia porcellus. Description: Antitussive activity in guinea pig assessed as inhibition of citric acid-induced coughing at 0.33 mmol/kg, po administered as single dose after 30 mins. The arrangement: scale not given: the % may be the effect or the level left. The essentials:
as §2

In test [5] the test system is Cavia porcellus. Description: Antitussive activity in guinea pig assessed as inhibition of citric acid-induced coughing at 0.33 mmol/kg, ip administered as single dose after 30 mins. Conditions: 0.5 h. Summed up: as §1

As to `CC[C@H]1[C@H]2[C@@H](CCCN3C([C@@H]4C[C@H](C)C(=O)O4)=CC(=O)[C@@]23OC)O[C@]12C=C(C)C(=O)O2`, the “inhibition (INH)” value with Cavia porcellus [1] is reported as 10%.
The same measure, in the same setting: the result for `CC[C@H]1[C@H]2[C@@H](CCCN3C([C@@H]4C[C@H](C)C(=O)O4)=CC(=O)[C@@]23O)O[C@]12C=C(C)C(=O)O2` [STEMOENONINE] reads 10%.
Turning to `CC[C@H]1[C@H]2[C@@H](CCCN3[C@H]2CC[C@H]3[C@@H]2C[C@H](C)C(=O)O2)O[C@]12C=C(C)C(=O)O2` [STEMONININE], the “inhibition (INH)” value in the test on Cavia porcellus [1] stood at 10%. The inhibition in vivo at 260 µmol/kg with Cavia porcellus [2] is 90%. Besides, in the test on Cavia porcellus [3], the Activity was found to be 70%.
For the compound `CC[C@H]1[C@H]2[C@@H](CCCN3C(=O)CC[C@@H]23)O[C@]12C=C(C)C(=O)O2` [STEMONINOAMIDE], the “inhibition (INH)” value with Cavia porcellus [1] worked out at 10%. Also, the Activity in the test on Cavia porcellus [4] came out at 70%. Further, the inhibition in vivo at 330 µmol/kg with Cavia porcellus [5] turned out to be 90%.
